Measured values published in ChEMBL document CHEMBL3792386, “Design, Synthesis, and Biological Evaluation of Novel Selenium (Se-NSAID) Molecules as Anticancer Agents” (J Med Chem, 2016).
Active and inactive are the calls of the source. The calls are words filed in the database; no cut-off is given here.

Columns and labels:
[1] = Antiproliferative activity against human SKOV3 cells assessed as reduction in cell viability after 48 hrs by MTT assay; type: functional, cell-based; settings: SK-OV-3, 48 h
Summary of the method: (§1)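 3000 cells/well incubated in triplicate with serial concentrations of compound for 24, 48 or 72 h at 37 °C. MTT (5.0 mg/mL solution) added 3 h before the end. Formazan dissolved in DMSO, absorbance read at 570 and 630 nm. Viability normalised to vehicle control. IC50 from non-linear regression (variable slope), mean ± SD of triplicates.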

[2] = Induction of cell death in human HCT116 cells at 15 uM after 24 hrs by ethidium bromide staining-based fluorescence microscopy; type: functional, HCT-116
Summary of the method: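 HCT116 cells treated 24 h with DMSO, 1 mM aspirin or 15 μM compound, then trypsinised. Cells were stained with calcein-AM (live, esterase activity) and ethidium homodimer-1 (dead, membrane loss). Cells were imaged by fluorescence microscopy with a 20X objective, and percent dead cells was counted. Values are mean ±SD.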

[3] = test system: HCT-116; assay: Induction of cell cycle arrest in human HCT116 cells assessed as accumulation at G2/M phase at 5 uM after 12 hrs by propidium iodide staining-based flow cytometry (reference value: 10%); type: functional
[4] = test system: NHDF; assay: Cytotoxicity against human NHDF at 1 to 10 uM after 48 hrs by MTT assay; type: cell-based
Summary of the method: (§2)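 Cells (HCT116, nHDF in serum-free fibroblast medium with growth kit, or MEFs) exposed to increasing compound concentrations for 48 h at 37 °C. Viability read by MTT: 3000 cells/well, triplicate, MTT 3 h before end, formazan in DMSO, absorbance 570/630 nm. Mean ± SD.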

[5] = test system: MEF; assay: Cytotoxicity against mouse MEF at 1 to 10 uM after 48 hrs by MTT assay; type: cell-based; summary of the method: as §2
[6] = test system: HCT-116; assay: Cytotoxicity against human HCT116 cells assessed as reduction in cell viability after 48 hrs MTT assay; type: functional, cell-based; summary of the method: as §2
[7] = test system: HCT-116; assay: Induction of cell cycle arrest in human HCT116 cells assessed as accumulation at G1 phase at 5 uM after 12 hrs by propidium iodide staining-based flow cytometry (reference value: 35%); type: functional
[8] = Effect on cell cycle in human HCT116 cells assessed as upregulation of cyclin p21 expression after 24 hrs by Western blot method; type: functional, cell-based; settings: HCT-116
Summary of the method: (§3)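 CRC cells treated at indicated doses for 24 h. Whole-cell lysates made in RIPA buffer with protease and phosphatase inhibitors and cleared at 15,000 rpm for 10 min. Resolved on 4-12% gels, transferred to PVDF, probed for cell-cycle proteins, detected by ECL. Membranes stripped for sequential probing.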

[9] = test system: HCT-116; assay: Effect on cell cycle in human HCT116 cells assessed as inhibition of cyclin B1 expression at 1 to 10 uM after 24 hrs by Western blot method; type: functional, cell-based; summary of the method: as §3
[10] = test system: HCT-116; assay: Effect on cell cycle in human HCT116 cells assessed as inhibition of cyclin E1 expression at 1 to 10 uM after 24 hrs by Western blot method; type: functional, cell-based; summary of the method: as §3
[11] = test system: HCT-116; assay: Induction of apoptosis in human HCT116 cells assessed as dead cells at 2.5 uM after 24 hrs by annexin V/7-ADD staining-based flow cytometry (reference value: 3.10%); type: functional
[12] = test system: HCT-116; assay: Induction of apoptosis in human HCT116 cells assessed as live cells at 5 uM after 24 hrs by annexin V/7-ADD staining-based flow cytometry (reference value: 90.05%); type: functional
[13] = test system: HCT-116; assay: Induction of apoptosis in human HCT116 cells assessed as dead cells at 10 uM after 24 hrs by annexin V/7-ADD staining-based flow cytometry (reference value: 3.10%); type: functional
[14] = test system: HCT-116; assay: Induction of apoptosis in human HCT116 cells assessed as late apoptotic cells at 10 uM after 24 hrs by annexin V/7-ADD staining-based flow cytometry (reference value: 1.65%); type: functional
[15] = test system: HCT-116; assay: Induction of apoptosis in human HCT116 cells assessed as live cells at 10 uM after 24 hrs by annexin V/7-ADD staining-based flow cytometry (reference value: 90.05%); type: functional
[16] = test system: HCT-116; assay: Induction of apoptosis in human HCT116 cells assessed as dead cells at 2.5 uM after 24 hrs by 7-ADD and caspase 3/7 activity-based flow cytometry (reference value: 3.25%); type: functional
[17] = test system: HCT-116; assay: Induction of apoptosis in human HCT116 cells assessed as late apoptotic cells at 2.5 uM after 24 hrs by 7-ADD and caspase 3/7 activity-based flow cytometry (reference value: 1.70%); type: functional
[18] = test system: HCT-116; assay: Induction of apoptosis in human HCT116 cells assessed as live cells at 2.5 uM after 24 hrs by 7-ADD and caspase 3/7 activity-based flow cytometry (reference value: 92.60%); type: functional
[19] = test system: HCT-116; assay: Induction of apoptosis in human HCT116 cells assessed as early apoptotic cells at 5 uM after 24 hrs by 7-ADD and caspase 3/7 activity-based flow cytometry (reference value: 2.45%); type: functional
[20] = test system: HCT-116; assay: Induction of apoptosis in human HCT116 cells assessed as dead cells at 10 uM after 24 hrs by 7-ADD and caspase 3/7 activity-based flow cytometry (reference value: 3.25%); type: functional
[21] = test system: HCT-116; assay: Induction of ROS generation in human HCT116 cells at 5 uM after 3 hrs by flow cytometry (reference value: 8.06%); type: functional
[22] = test system: HCT-116; assay: Induction of ROS generation in human HCT116 cells at 5 uM after 24 hrs by flow cytometry (reference value: 12.42%); type: functional
[23] = test system: HCT-116; assay: Induction of ROS generation in human HCT116 cells at 10 uM after 3 hrs by flow cytometry (reference value: 8.06%); type: functional
[24] = test system: HCT-116; assay: Induction of ROS generation in human HCT116 cells at 10 uM after 24 hrs by flow cytometry (reference value: 12.42%); type: functional
[25] = test system: UACC-903; assay: Potency index, ratio IC50 of selecoxib-1-GSH to IC50 of compound for human UACC-903 cells after 48 and 72 hrs; type: functional
[26] = test system: HT-29; assay: Antiproliferative activity against human HT-29 cells assessed as reduction in cell viability after 24 hrs by MTT assay; type: functional, cell-based; settings: HT-29, 24 h; summary of the method: as §1
[27] = test system: HT-29; assay: Antiproliferative activity against human HT-29 cells assessed as reduction in cell viability after 48 hrs by MTT assay; type: functional, cell-based; settings: HT-29, 48 h; summary of the method: as §1
[28] = test system: MDA-MB-231; assay: Antiproliferative activity against human MDA-MB-231 cells assessed as reduction in cell viability after 72 hrs by MTT assay; type: functional, cell-based; settings: MDA-MB-231, 72 h; summary of the method: as §1
[29] = Antiproliferative activity against human PANC1 cells assessed as reduction in cell viability after 48 hrs by MTT assay; type: functional, cell-based; settings: PANC-1, 48 h; summary of the method: as §1
[30] = test system: UACC-903; assay: Antiproliferative activity against human UACC-903 cells assessed as reduction in cell viability after 48 hrs by MTT assay; type: functional, cell-based; settings: UACC-903, 48 h; summary of the method: as §1
[31] = test system: RKO; assay: Antiproliferative activity against human RKO cells assessed as reduction in cell viability after 24 hrs by MTT assay; type: functional, cell-based; summary of the method: as §1
[32] = Antiproliferative activity against human DU145 cells assessed as reduction in cell viability after 24 hrs by MTT assay; type: functional, cell-based; settings: DU-145, 24 h; summary of the method: as §1
[33] = Antiproliferative activity against human DU145 cells assessed as reduction in cell viability after 48 hrs by MTT assay; type: functional, cell-based; settings: DU-145, 48 h; summary of the method: as §1

Compound CC(=O)Oc1ccccc1C(=O)NCC[Se]C#N has an IC50 [1] of 5.3 µM, an Activity [2] of 51% and an Activity [3] of 24%. The Activity [4] was “Non-toxic”, the Activity [5] was “Non-toxic” and the Activity [6] was “Active”. The Activity [7] was 62%, the Activity [8] was “Dose-dependent effect” and the inhibition [9] was “Active”. The inhibition [10] was “Active”, the Activity [11] was 1.25% and the Activity [12] was 31.2%. It also gave an Activity [13] of 1.6%, an Activity [14] of 51.55% and an Activity [15] of 14.45%. It also gave an Activity [16] of 2.1%, an Activity [17] of 9.05% and an Activity [18] of 60.4%. It also gave an Activity [19] of 44%, an Activity [20] of 2.25% and an Activity [21] of 9.16%. For the same compound, the Activity [22] was 66.42%, the Activity [23] was 9% and the Activity [24] was 80.54%. The “Ratio IC50” value [25] was “>=5”, the IC50 [26] was 3.4 µM and the IC50 [27] was 2.1 µM. For the same compound, the IC50 [28] was 6 µM, the IC50 [29] was 2.1 µM and the IC50 [30] was 4 µM. It also gave an IC50 [31] of 13.3 µM, an IC50 [32] of 8.2 µM and an IC50 [33] of 3.4 µM.
